Measurements from different studies.
Protocols differ between the studies behind these lines.
RET: Proto-oncogene tyrosine-protein kinase receptor Ret (RET, Homo sapiens, UniProt P07949)
RET M918T: Proto-oncogene tyrosine-protein kinase receptor Ret (RET, Homo sapiens, UniProt P07949, M918T)
RET V804M: Proto-oncogene tyrosine-protein kinase receptor Ret (RET, Homo sapiens, UniProt P07949, V804M)
RET V804L: Proto-oncogene tyrosine-protein kinase receptor Ret (RET, Homo sapiens, UniProt P07949, V804L)

| SMILES | target | observed | method | tested at | remaining binding [%] |
| --- | --- | --- | --- | --- | --- |
| O=C(N[C@H]1CCCCC/C=C\C2C[C@@]2(C(=O)O)NC(=O)[C@@H]2C[C@@H](Oc3ccncc3)CN2C1=O)OC1CCCC1 (some centres unmarked) | RET | binding | competition with immobilised ligand | 1 µM | 94 |
| C=CC(=O)N1CCC(C(=O)NCC(=O)N2CCN(c3nc(-c4cnc(N)nc4C(F)F)nc(N4CCOCC4)n3)CC2)CC1 | RET | binding | competition with immobilised ligand | 1 µM | 94 |
| N#Cc1ccccc1CSc1nnc2c(n1)[nH]c1ccccc12 | RET | binding | competition with immobilised ligand | 10 µM | 89 |
| CN(C)c1nccc(-c2cnn3ncccc23)n1 | RET | binding | – | 1 µM | 91 |
| c1cncc(-c2cccc(Nc3nccc(NC4CCCCC4)n3)c2)c1 | RET M918T | binding | competition with immobilised ligand | 10 µM | 2.1 |
| CCN1CCN(Cc2ccc(C(=O)Nc3ccc(C)c(Oc4ccc5c(c4)CC(=O)N5)c3)cc2C(F)(F)F)CC1 | RET | binding | competition with immobilised ligand | 1 µM | 14 |
| CC1CCCN1c1nccc(-c2cnn3ncccc23)n1 (centres unmarked) | RET V804M | binding | – | 1 µM | 100 |
| CC(C)CC(=O)N1CCc2nc(-c3ccc(Br)cc3)nc(N(C)Cc3ccccc3)c2C1 | RET | cell-free assay | competition with immobilised ligand | 0.1 µM | 68 |
| C[C@@H](c1ccc(-n2cnc3c(N)ncnc32)cc1)N1CCc2nn(C)c(Cc3ccccc3)c2C1=O | RET V804M | binding | competition with immobilised ligand | 0.1 µM | 80 |
| COc1cnc(Nc2cccc(S(N)(=O)=O)c2)nc1N1CCN(c2ccccc2)CC1 | RET V804M | binding | competition with immobilised ligand | 1 µM | 67 |
| CNC(=O)Nc1ccc2c(c1)CC[C@@]21OC(=O)N(CC(=O)N(Cc2ccc(F)cc2)[C@@H](C)C(F)(F)F)C1=O | RET V804M | cell-free assay | competition with immobilised ligand | 1 µM | 98 |
| O=C(NCC1CCOCC1)c1n[nH]cc1NC(=O)c1c(F)cccc1F | RET V804M | binding | competition with immobilised ligand | 1 µM | 90 |
| O=C(c1ccc(Nc2ncc(Cl)c(-c3cc4ccccc4s3)n2)cc1)N1CCC(N2CCCC2)CC1 | RET M918T | binding | competition with immobilised ligand | 1 µM | 13 |
| F[C@@H]1CCN(c2nccc(-c3cnn4ncccc34)n2)C1 | RET V804M | binding | – | 1 µM | 72 |
| O=C(c1ccc(Nc2ncc(Cl)c(-c3ccc(Cl)s3)n2)cc1)N1CCC(N2CCCC2)CC1 | RET M918T | binding | competition with immobilised ligand | 1 µM | 8.4 |
| CN(C)C(=O)Cn1cc(-c2nc([C@@](C)(c3ccc(-c4cnc(N)nc4)cc3)C3CC3)no2)cn1 | RET V804L | cell-free assay | competition with immobilised ligand | 1 µM | 93 |
| O=C(Nc1c[nH]nc1C(=O)NC1CCNCC1)c1cc(F)cc(F)c1 | RET V804L | binding | competition with immobilised ligand | 1 µM | 100 |
| N[C@@H]1CCN(c2nccc(-c3cnn4ncccc34)n2)C1 | RET V804M | binding | – | 1 µM | 99 |
| Cc1nccc(COC(=O)N2C[C@@H]3[C@@H](CNC(=O)c4ccc5[nH]nnc5c4)[C@@H]3C2)n1 | RET M918T | cell-free assay | competition with immobilised ligand | 1 µM | 100 |

| SMILES | target | observed | method | tested at | remaining binding [%] |
| --- | --- | --- | --- | --- | --- |
| COc1ncc2cc3ccccc3nc2c1C#N | RET M918T | cell-free assay | competition with immobilised ligand | 5 µM | 96 |
| Cc1cnc(Nc2ccc(C(=O)N3CCC(N4CCCC4)CC3)cc2)nc1-c1cc2ccccc2s1 | RET V804L | binding | competition with immobilised ligand | 1 µM | 11 |
| CN(c1nccc(-c2cnn3ncccc23)n1)C1CC1 | RET V804L | binding | – | 1 µM | 100 |
| O=C(Nc1cnc(Oc2ccc(F)cc2)nc1)N1CCc2ncccc2[C@@H]1c1ccc(F)cc1 | RET M918T | cell-free assay | competition with immobilised ligand | 1 µM | 95 |
| CN(C)c1nccc(-c2cnc3ncccn23)n1 | RET | binding | – | 1 µM | 91 |
| CN1CCN(c2ccc(Nc3nccc(-c4ccccc4)n3)cc2C(F)(F)F)CC1 | RET V804M | binding | – | 10 µM | 48 |
| CNC(=O)[C@@H]1CC[C@@H](n2c(-c3ccc4cnccc4c3)nc3ccc(C(=O)NCc4cccc(C(N)=O)c4)cc32)C1 | RET V804L | binding | competition with immobilised ligand | 1 µM | 94 |
| FC(F)(F)Oc1cccc(-c2cnc3ccc(-c4ccncc4)nn23)c1 | RET | cell-free assay | competition with immobilised ligand | 5 µM | 86 |
| N#CC1(c2ccccn2)CCN(Cc2cc(C(=O)N3CCCC3)c(=O)n3ccccc23)CC1 | RET M918T | cell-free assay | competition with immobilised ligand | 1 µM | 88 |
| O=C(c1ccc(Nc2nccc(-c3cc4ccccc4s3)n2)cc1)N1CCC(N2CCCC2)CC1 | RET V804M | binding | competition with immobilised ligand | 1 µM | 99 |
| C[C@@H]1CN(c2ccc3ncc(-c4ccc5[nH]nc(C6CC6)c5c4)n3n2)C[C@H](C)O1 | RET | binding | competition with immobilised ligand | 50 nM | 88 |
| COc1cnc(Nc2cccc(S(N)(=O)=O)c2)nc1N1CCN(c2ccccc2)C(=O)C1 | RET V804L | binding | competition with immobilised ligand | 1 µM | 98 |
| Cc1cnn2ncc(-c3ccnc(N(C)C)n3)c2c1 | RET M918T | binding | – | 1 µM | 100 |
| Nc1ncc2c(n1)-c1c([nH]c3ccc(C#CC4CC4)cc13)CCCC2 | RET | binding | competition with immobilised ligand | 1 µM | 91 |
| O=C(NCCCN1CCOCC1)c1ccc(Nc2ncc(Cl)c(-c3ccc(Cl)s3)n2)cc1 | RET | binding | competition with immobilised ligand | 1 µM | 24 |
| CN1CCN(c2ccc(Nc3nccc(-c4cccc([N+](=O)[O-])c4)n3)cc2C(F)(F)F)CC1 | RET V804L | binding | – | 10 µM | 41 |
| CCc1ccccc1C(=O)Nc1n[nH]c2c(C)c(F)c(C3C(C#N)=C(C)N(C)C(C)=C3C#N)cc12 | RET V804L | cell-free assay | competition with immobilised ligand | 1 µM | 25 |
| O=C(NCCCN1CCOCC1)c1ccc(Nc2nccc(-c3cc4ccccc4s3)n2)cc1 | RET V804M | binding | competition with immobilised ligand | 1 µM | 81 |
| C[C@@H]1CCN(c2nccc(-c3cnn4ncccc34)n2)C1 | RET V804L | binding | – | 1 µM | 100 |
